# MrgX1 agonist – agonists of human MrgX1 receptor. Q96LB2. MrgX1-HEK293 cells, Fluo-4 calcium fluorescence, agonist mode; active compounds read high. B-score at 10 µM. hit rate 0.44% among 310,000;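 active means calcium response B-score plate-corrected fluorescence ratio at least 3 library SD, with starting fluorescence B-score inside 5 SD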
# Target sequence (Q96LB2 whole entry, looked up): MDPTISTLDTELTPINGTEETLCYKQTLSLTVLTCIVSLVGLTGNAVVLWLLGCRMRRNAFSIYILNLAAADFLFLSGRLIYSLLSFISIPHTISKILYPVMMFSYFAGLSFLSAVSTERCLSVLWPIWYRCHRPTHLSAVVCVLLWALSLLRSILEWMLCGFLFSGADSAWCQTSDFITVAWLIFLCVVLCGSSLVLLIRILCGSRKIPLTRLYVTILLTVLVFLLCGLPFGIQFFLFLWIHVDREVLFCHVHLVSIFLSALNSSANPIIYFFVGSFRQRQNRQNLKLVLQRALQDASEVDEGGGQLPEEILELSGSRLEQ
#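 Assay system: MrgX1-expressing HEK293 cells / Amount: fifteen thousand cells per well / Doses: test compound in the initial addition of three / Timing: cells plated overnight, dye loaded 0.5 h 37 °C, 0.5 h room temperature / Technique: kinetic calcium dye fluorescence, Fluo-4 NW / Control set: positive and negative controls per plate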
# RGS4 act – RGS4 potentiation or activation. B-score at 10 µM. HEK293 M3R/inducible RGS4, carbachol calcium flux Fluo4; active compounds read low. AID 463111. hit rate 0.92% among 310,000;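 active means B-score of the integrated calcium signal more than 4 SD below the library mean, with starting fluorescence not abnormally high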;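 further: negative B-score means reduced calcium response which marks RGS4 activation or potentiation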
#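 Detection: kinetic calcium fluorescence imaging with Fluo4-AM dye, 2 µM / Material: HEK293 cells with stable M3R and inducible RGS4 / Schedule: recording 10 s baseline at 1 Hz, 100 s post-agonist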
# MrgX1 allo act – human MrgX1 positive allosteric modulation, primary screen | MrgX1-HEK293, Fluo-4 calcium flux, FDSS; active compounds read high | B-score at 10 µM | Q96LB2 | AID 588675 | hit rate 0.63% among 310,000;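 active means plate-corrected calcium response at least 3 library SD above typical, normal starting fluorescence, not activating the receptor alone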;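 further: compound read alongside a low EC10 to EC30 dose of BAM8-22 agonist; peak minus trough fluorescence over baseline measured at the second addition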
# RGS4 inh – human RGS4 inhibition; P49798; HEK293 M3R/RGS4 inducible, Fluo-4 calcium flux; active compounds read high; triggered by carbachol at its EC20; B-score at 10 µM; hit rate 0.45% among 310,000; AID 463165;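 active means B-score, a plate-corrected calcium signal, over three deviations above library mean, with baseline fluorescence within five deviations of library mean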;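 further: RGS4 expression induced by doxycycline in cells with stable M3 receptor; B-score is computed from the integrated fluorescence ratio over baseline after carbachol; higher B-score means a larger calcium signal and so more RGS4 inhibition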
# Target sequence (P49798 whole entry, looked up): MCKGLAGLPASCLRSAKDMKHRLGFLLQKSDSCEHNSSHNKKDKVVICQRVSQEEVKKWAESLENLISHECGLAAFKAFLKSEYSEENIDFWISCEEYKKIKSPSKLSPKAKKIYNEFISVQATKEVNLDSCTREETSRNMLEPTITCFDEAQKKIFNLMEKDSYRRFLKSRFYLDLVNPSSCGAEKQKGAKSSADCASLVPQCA
# MrgX1 antag – antagonists of human MrgX1 receptor. MRGX1-HEK293 calcium flux, Fluo-4, BAM8-22 antagonism; active compounds read low. B-score at 10 µM. hit rate 1.3% among 310,000. Q96LB2;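 active means calcium-response B-score plate-corrected more than 3 library SD below zero, starting fluorescence within 5 deviations, no agonist response on first addition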;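 further: peak minus trough fluorescence over baseline after final BAM8-22 challenge near maximal dose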
# The depositor's hits bear a star; i = inactive; / = no result shown. An excerpt weighted towards active compounds, which were near 3.5% of everything screened.
SMILES,MrgX1 agonist,RGS4 act,MrgX1 allo act,RGS4 inh,MrgX1 antag
CC1(C)C[C@H]2C=C(C=O)[C@]3(C=O)C[C@]3(C)[C@H]2C1,31.6*,i,i,i,i
O=C1Nc2cc(C(=O)N3CCC4(CC3)OCCO4)ccc2NC1CSCc1cccc(F)c1 (configuration not stated),42.2*,i,i,i,i
CCN(CC)c1ccc(N=Cc2c(O)n(Cc3ccco3)c(=O)[nH]c2=O)cc1,i,i,i,i,i
COc1ccc(C(=O)C2CN(C)CC2c2ccc(Cl)cc2)cc1 (configuration not stated),i,-7.25*,i,i,i
COc1cc(N2CCOCC2)ccc1/C=C1\C(=O)NC(=O)N(Cc2ccc3c(c2)OCO3)C1=O,i,i,11.8*,i,i
O=c1[nH]c(O)c(/C=C2\C=Nc3ccc(OCc4ccccc4)cc32)c(=O)[nH]1,i,i,i,i,i
COc1ccc(-n2c(/C=C/c3ccc(O)c(O)c3)nc3ccccc3c2=O)cc1,i,i,i,i,i
CCOC(=O)c1ccc2c(c1)n(Cc1ccccc1)c(C)[n+]2CC,i,i,i,i,i
C/C=C1/C[C@@H](C)[C@](O)(CO)C(=O)OCC2=CCN3CC[C@@H](OC1=O)[C@@H]23,i,/,i,/,i
COC(=O)C(Cc1ccc(N(CCCl)CCCl)cc1)N=Cc1ccccc1O (configuration not stated),i,-7.13*,i,i,i
CC1Oc2cc3c(-c4c(O)cc(O)c5c(O)c6c(cc45)OC(C)C(C)C6=O)c(O)cc(O)c3c(O)c2C(=O)C1C (configuration not stated),i,i,i,i,-5.9*
O=P(Nc1ccccc1)(Oc1ccccc1)Oc1ccccc1,i,i,i,i,i
CCCCc1nc2ccccc2c(=O)n1-c1ccc(Cl)cc1[N+](=O)[O-],i,i,i,i,i
Cc1ccc(-c2cc(-c3ccccc3)cc(-c3ccccc3)[n+]2-c2ccc(C(=O)O)cc2)cc1,i,i,i,i,i
CC(Cc1ccccc1Sc1ccccc1)N(C)C (configuration not stated),i,-9.33*,i,i,i
CC(C)N(CC(O)c1cccc([N+](=O)[O-])c1)C(C)C (configuration not stated),i,i,i,i,-6.21*
N/C(=N\[N+](=O)[O-])N1CCN(C(=O)c2ccccc2)CC1,i,i,i,i,i
O=c1[nH]c(O)c(/C=C2/C=CC(c3cc(Cl)ccc3Cl)=N2)c(=O)[nH]1,i,i,i,i,-7*
O=C(c1ccc2c(c1)N(Cc1ccccc1)CCS2)N1CCC2(CC1)OCCO2,i,i,i,i,i
CCCCCCOc1ccc(CN2CCN(CCO)CC2)cc1,i,-7.33*,i,i,i
Clc1ccc2c(c1)C(OC1CN3CCC1CC3)c1ccccc1CS2 (configuration not stated),i,-8.62*,i,i,i
C=C1C(=O)O[C@H]2C[C@@H](C)[C@@H]3C=CC(=O)[C@@]3(C)C[C@H]12,i,i,i,6.29*,i
C=CCN1C(=O)/C(=C\c2ccc(N3CCOCC3)o2)C(=O)NC1=S,i,i,i,i,i
CCOC(C(=O)OCCC[N+](C)(CC)CC)(c1ccccc1)c1ccccc1,i,-8.71*,i,i,i
COc1ccccc1CN1CCCC(C(=O)c2ccccc2OC)C1 (configuration not stated),i,i,i,i,i
SMILES,MrgX1 agonist,RGS4 act,MrgX1 allo act,RGS4 inh,MrgX1 antag
CC(=O)c1ccc2c(c1)C1C(Cl)C(Sc3ccccc3[N+](=O)[O-])CC1C(c1ccccc1[N+](=O)[O-])N2 (configuration not stated),i,-7.89*,i,i,i
CC(C)CN(CC(C)C)c1ccc(C=C2C(=O)NC(=S)NC2=O)cc1[N+](=O)[O-],i,i,i,i,i
O=c1[nH]c(O)c(N=Nc2ccc(SC(F)F)cc2)c(=O)[nH]1,i,i,13.2*,i,i
CCOc1cc2c(cc1OCC)-n1cccc1C(c1ccc(C(C)C)cc1)NC2 (configuration not stated),i,i,i,i,-5.22*
CN1CCN(c2ccc([N+](=O)[O-])c3no[n+]([O-])c23)CC1,i,-8.24*,i,i,i
C=C(C=O)C[C@@H]1C[C@H](O)C2OC3C[C@]4(C)OC5/C=C\CC6OC7C(CC=CCC6OC5CCCC4OC3CC2O1)OC1CC2OC3CC(=O)OC3C[C@@H](C)C[C@@]2(C)OC1C[C@@H]7C (some centres not stated),/,-9.74*,/,i,/
Oc1ccc(C[C@H]2NCCc3cc(O)c(O)cc32)cc1O,i,i,i,i,i
COC(=O)C1=C(c2cc3ccccc3s2)C[C@@H]2CC[C@H]1N2C(=O)NCc1ccco1,i,i,i,i,i
CN(C)CCSC1c2ccccc2CSc2ccccc21 (configuration not stated),i,-9.13*,i,i,i
Cc1ccccc1-n1c(-c2ccc([N+](=O)[O-])cc2)nc2ccccc2c1=O,i,-10.1*,i,i,i
C[N+]1=C(/C=C/Nc2ccccc2)C(C)(C)c2ccccc21,i,i,i,i,-4.91*
CN1CCN(Cc2ccccc2Sc2ccccc2)CC1,i,-8.16*,i,i,i
COc1cc(CN2CCN(C(=O)Cc3ccccc3)CC2)cc(OC)c1OC,i,i,i,i,i
CC(C)=CCc1c(O)cc2c(c1O)C(=O)CC(c1ccc(O)cc1)O2 (configuration not stated),i,-7.18*,i,i,i
Nc1ccccc1-[n+]1c(-c2ccccc2)cc(-c2ccccc2)cc1-c1ccccc1,i,i,i,i,-7.32*
Cc1cccc(OCC(=O)N2CCN(Cc3cccnc3)CC2)c1,i,i,i,i,i

# Assay outcomes as filed in PubChem BioAssay.
